Results reported in ChEMBL document CHEMBL3351307, “Synthesis and structure-activity relationships of novel, potent, orally active hypoxia-inducible factor-1 inhibitors” (Bioorg Med Chem, 2014).
The source made the active and inactive calls. No cut-off for these calls is given here.

What follows are compounds tested on U-251 (assay: Suppression of hypoxia-induced HIF1alpha protein expression in human U251 cells at 0.0001 to 1 uM incubated for 6 hrs in presence of 25 uM proteasome inhibitor MG132 by ELISA method). Settings: not given.
Format: functional, cell-based
Summary of the method: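 Untransfected U251 cells (4 × 10⁴/well) were incubated with graded compound concentrations for 6 h under 21% O₂, 2% O₂, or 2% O₂ with 25 µM MG132. Lysates were diluted fivefold in PBS/1% BSA and HIF-1α measured by ELISA. Mean of two wells.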

SMILES	inhibition
O=C(Nc1ccc(C#Cc2ccccc2)cc1)c1ccc(CN2CCN(Cc3cccnc3)CC2)cc1	inactive

What follows are compounds tested against Hypoxia inducible factors; HIF-1-alpha, HIF-2-alpha (Homo sapiens, UniProt Q16665+Q99814) (assay: Inhibition of HIF1 signaling in human U251 cells expressing VEGF by VEGF promoter-driven PLAP reporter gene assay). Settings: u-251.
Format: cell-based
Summary of the method: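 U251/VEGF-PLAP reporter cells seeded at 4.0 × 10⁴ cells/well and incubated overnight before compounds were added. Compounds were dissolved in DMSO and diluted in culture medium, final DMSO ≤0.2% (v/v). Cells grown in DMEM with 10% FBS at 37 °C, 5% CO₂, under 21% O₂ (normoxia) or 2% O₂ (hypoxia).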

IC50	SMILES
7.9 nM	O=C(Nc1ccc(C#Cc2ccccc2)cc1)c1ccc(CN2CCN(Cc3cccnc3)CC2)cc1
4500 nM	O=C(Nc1ccc(C(F)(F)F)cc1)c1ccc(CN2CCOCC2)nc1
0.97 nM	O=C(Nc1ccc(C#CC23CC4CC(CC(C4)C2)C3)cc1)c1ccc(CN2CCN(Cc3cccnc3)CC2)cc1
120 nM	CN(CCN(C)Cc1cccnc1)Cc1ccc(C(=O)Nc2ccc(C(F)(F)F)cc2)cc1
13 nM	O=C(Nc1ccc(C(F)(F)F)cc1)c1ccc(CN2CCN(Cc3ccccc3)CC2)cc1
5.8 nM	Nc1ncccc1C(=O)N1CCN(Cc2ccc(C(=O)Nc3ccc(C#CC45CC6CC(CC(C6)C4)C5)cc3)cc2)CC1
> 20000 nM	O=C(Nc1ccccc1I)c1ccc(CN2CCOCC2)cc1
2200 nM	O=C(Nc1cccc(I)c1)c1ccc(CN2CCOCC2)cc1
> 200 nM	O=C(Nc1ccc(C#CC2(O)CCCCC2)cc1)c1ccc(CN2CCN(Cc3cccnc3)CC2)cc1
13 nM	C[C@@H]1CN(Cc2cccnc2)CCN1Cc1ccc(C(=O)Nc2ccc(C(F)(F)F)cc2)cc1
230 nM	O=C(Nc1ccc(C(F)(F)F)cc1)c1ccc(CN2CCOCC2)cn1
14 nM	O=C(Nc1ccc(C(F)(F)F)cc1)c1ccc(CN2CCN(Cc3cccnc3)CC2)cc1
2200 nM	CN(C(=O)c1ccc(CN2CCOCC2)cc1)c1ccc(I)cc1.Cl
13900 nM	COc1ccc(NC(=O)c2ccc(CN3CCOCC3)cc2)cc1
2500 nM	O=C(Nc1ccc(CN2CCOCC2)cc1)c1ccc(I)cc1
7.9 nM	O=C(Nc1ccc(C(F)(F)F)cc1)c1ccc(CN2CCN(Cc3ccncc3)CC2)cc1
4000 nM	O=C(Nc1ccc(C(F)(F)F)cn1)c1ccc(CN2CCOCC2)cc1
35 nM	C[C@H]1CN(Cc2ccc(C(=O)Nc3ccc(C(F)(F)F)cc3)cc2)CCN1Cc1cccnc1
1.1 nM	COCc1ccc(CN2CCN(Cc3ccc(C(=O)Nc4ccc(C#CC56CC7CC(CC(C7)C5)C6)cc4)cc3)[C@@H](C)C2)cn1
560 nM	O=C(Nc1ccc(I)cc1)c1ccc(CN2CCOCC2)cc1

Further lines, the compound ahead of its results:

SMILES	IC50
C[C@H]1CN(Cc2cccnc2)CCN1Cc1ccc(C(=O)Nc2ccc(C(F)(F)F)cc2)cc1	3.3 nM
FC(F)(F)c1ccc(/C=C/c2ccc(CN3CCOCC3)cc2)cc1	880 nM
COCCOCc1ccc(CN2CCN(Cc3ccc(C(=O)Nc4ccc(C#CC56CC7CC(CC(C7)C5)C6)cc4)cc3)[C@@H](C)C2)cn1	0.47 nM
Ic1ccc(NCc2ccc(CN3CCOCC3)cc2)cc1	2500 nM
O=C(Nc1ccc(C(F)(F)F)cc1)c1cccc(CN2CCOCC2)c1	> 10000 nM
O=C(Nc1ccc(C#CC2CCCCC2)cc1)c1ccc(CN2CCN(Cc3cccnc3)CC2)cc1	3.1 nM
O=C(Nc1ccc(C(F)(F)F)cc1)c1ccc(CN2CCOCC2)cc1	280 nM
O=C(Nc1ccccc1)c1ccc(CN2CCOCC2)cc1	5400 nM
C[C@H]1CN(Cc2cccnc2)CCN1Cc1ccc(C(=O)Nc2ccc(C#CC34CC5CC(CC(C5)C3)C4)cc2)cc1	2.6 nM
O=C(Nc1ccc(C(F)(F)F)cc1)c1ccc(CC2CCN(Cc3ccncc3)CC2)cc1	110 nM
O=C(Nc1ccc(C(F)(F)F)cc1)c1ccc(CN2CCOCC2)s1	1600 nM
Nc1ncccc1C(=O)N1CCN(Cc2ccc(C(=O)Nc3ccc(C#Cc4ccccc4)cc3)cc2)CC1	21 nM
O=C(Nc1ccc(C(F)(F)F)cc1)c1ccccc1CN1CCOCC1	> 10000 nM
O=C(Nc1ccc(C#Cc2cccnc2)cc1)c1ccc(CN2CCN(Cc3cccnc3)CC2)cc1	34 nM
C[C@@H]1CN(Cc2ccc(C(=O)Nc3ccc(C(F)(F)F)cc3)cc2)CCN1Cc1cccnc1	30 nM

These compounds were tested on Mus musculus (assay: Suppression of HIF1alpha protein expression in BALB/cA mouse xenografted with human U251 cells at 50 to 100 mg/kg, po after 24 hrs by ELISA). Settings: U-251.
Format: functional, organism-based
Summary of the method: (§1)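 Female BALB/cA nu/nu mice bearing subcutaneous untransfected U251 tumors (~300 mm³) got a single oral dose at 10 mL/kg in DMSO/Tween-80 (35:65) diluted 5-fold with saline. Tumors harvested 24 h later, frozen in liquid nitrogen and fragmented, then lysed in Tris pH 7.5/NaCl/Triton X-100 buffer and centrifuged. HIF-1α measured by ELISA, normalized to BCA total protein, expressed as % of vehicle control. Mean of three animals.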

SMILES	inhibition
O=C(Nc1ccc(C#Cc2ccccc2)cc1)c1ccc(CN2CCN(Cc3cccnc3)CC2)cc1	Active
Nc1ncccc1C(=O)N1CCN(Cc2ccc(C(=O)Nc3ccc(C#Cc4ccccc4)cc3)cc2)CC1	Active

What follows are compounds tested on Mus musculus (assay: Suppression of HIF1alpha mRNA expression in BALB/cA mouse xenografted with human U251 cells at 50 to 100 mg/kg, po after 24 hrs). Settings: U-251.
Format: functional, organism-based

SMILES	inhibition
O=C(Nc1ccc(C#Cc2ccccc2)cc1)c1ccc(CN2CCN(Cc3cccnc3)CC2)cc1	inactive
Nc1ncccc1C(=O)N1CCN(Cc2ccc(C(=O)Nc3ccc(C#Cc4ccccc4)cc3)cc2)CC1	inactive

What follows are compounds tested on Mus musculus (assay: Suppression of HIF1alpha protein expression in BALB/cA mouse xenografted with human U251 cells at 6.25 to 12.5 mg/kg, po after 24 hrs by ELISA). Settings: U-251.
Format: functional, organism-based
Summary of the method: as §1

SMILES	inhibition
COCCOCc1ccc(CN2CCN(Cc3ccc(C(=O)Nc4ccc(C#CC56CC7CC(CC(C7)C5)C6)cc4)cc3)[C@@H](C)C2)cn1	Active

The compounds below were run on Mus musculus (assay: Toxicity in BALB/cA mouse xenografted with human U251 cells assessed as reduction in body weight at 12.5 mg/kg, po after 24 hrs). Settings: in vivo.
Format: organism-based, U-251
Set-up: dose 12.5 mg/kg, route oral; scale not given: the % may be the effect or the level left
Summary of the method: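 Nude female BALB/cA mice bearing subcutaneous U251 tumors received one oral dose (10 mL/kg; DMSO/Tween-80 35:65 diluted 5-fold with saline). Body weight was compared with vehicle controls 24 h after dosing.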

SMILES	Activity
COCCOCc1ccc(CN2CCN(Cc3ccc(C(=O)Nc4ccc(C#CC56CC7CC(CC(C7)C5)C6)cc4)cc3)[C@@H](C)C2)cn1	92%

The compounds below were run on U-251 (assay: Antitumor activity against human U251 cells xenografted in BALB/cA mouse assessed as delay in tumor growth at 12.5 to 100 mg/kg, po dosed daily for 11 days). Settings: not given.
Format: functional, organism-based
Summary of the method: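 Untransfected U251 cells injected subcutaneously into flank or hind leg of female BALB/cA nu/nu mice and grown to about 300 mm³. Mice stratified into groups of 5 with similar mean tumor volume. Dosed orally at 10 mL/kg once daily for 11 days. Vehicle was DMSO/Tween-80 (35:65) diluted 5-fold with saline just before dosing. Tumor volume (length × diameter²/2) measured twice weekly and expressed relative to pretreatment size.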

SMILES	TGI
Nc1ncccc1C(=O)N1CCN(Cc2ccc(C(=O)Nc3ccc(C#Cc4ccccc4)cc3)cc2)CC1	Active

What follows are compounds tested on Mus musculus (assay: Toxicity in BALB/cA mouse xenografted with human U251 cells assessed as reduction in body weight at 12.5 to 100 mg/kg, po dosed daily for 11 days). Settings: in vivo, 264 h.
Format: organism-based, U-251
Set-up: dose 12.5-100 mg/kg, route oral
Summary of the method: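 Female BALB/cA nu/nu mice carried subcutaneous untransfected U251 tumors of about 300 mm³, 5 per group. Given oral doses at 10 mL/kg once daily for 11 days in DMSO/Tween-80 (35:65) diluted 5-fold in saline. Body weight was followed alongside tumor volume.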

SMILES	Activity
Nc1ncccc1C(=O)N1CCN(Cc2ccc(C(=O)Nc3ccc(C#Cc4ccccc4)cc3)cc2)CC1	Non-toxic

The compounds below were run on Mus musculus (assay: Suppression of HIF1alpha protein expression in BALB/cA mouse xenografted with human U251 cells at 12.5 mg/kg, po after 3 hrs by ELISA). Settings: U-251.
Format: functional, organism-based
Set-up: dose 12.5 mg/kg
Summary of the method: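 Single oral dose given to female nude BALB/cA mice with subcutaneous U251 xenografts. Tumors collected at 3, 12, 16 and 24 h after dosing. HIF-1α in total tumor extracts measured by ELISA and normalized to total protein. Mean ± SD reported.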

SMILES	inhibition
Nc1ncccc1C(=O)N1CCN(Cc2ccc(C(=O)Nc3ccc(C#Cc4ccccc4)cc3)cc2)CC1	Active

What follows are compounds tested on Mus musculus (assay: Toxicity in BALB/cA mouse xenografted with human U251 cells assessed as mouse survival at 50 mg/kg/day, po). Settings: in vivo.
Format: organism-based, U-251
Set-up: route oral
Summary of the method: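 Survival model: untransfected U251 cells implanted intracranially in athymic mice. Oral dosing once daily for about 50 days. Dose formulated in DMSO/Tween-80 (35:65) and diluted 5-fold with saline immediately before administration.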

SMILES	Survival
Nc1ncccc1C(=O)N1CCN(Cc2ccc(C(=O)Nc3ccc(C#Cc4ccccc4)cc3)cc2)CC1	50 days

The compounds below were run on U-251 (assay: Suppression of hypoxia-induced HIF1alpha protein expression in human U251 cells at 0.0001 to 1 uM incubated for 6 hrs by ELISA method). Settings: not given.
Format: functional, cell-based
Summary of the method: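 Untransfected U251 cells at 4 × 10⁴ cells/well were exposed to compound for 6 h under hypoxia (2% O₂), with normoxia (21% O₂) as comparison. Cells were lysed in Tris/NaCl/Triton buffer, lysate diluted fivefold in PBS with 1% BSA, and HIF-1α quantified by ELISA. Mean of two wells.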

SMILES	inhibition
O=C(Nc1ccc(C#Cc2ccccc2)cc1)c1ccc(CN2CCN(Cc3cccnc3)CC2)cc1	Active

What follows are compounds tested on U-251 (assay: Suppression of deferoxamine-induced HIF1alpha protein expression in human U251 cells at 0.0001 to 1 uM incubated for 6 hrs by ELISA method). Settings: not given.
Format: functional, cell-based
Summary of the method: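 Untransfected U251 cells at 4 × 10⁴ cells/well were treated for 6 h with a range of compound concentrations. Conditions were 21% O₂, 2% O₂, or 21% O₂ plus 100 µM deferoxamine. Cells were lysed, lysate diluted fivefold in PBS/1% BSA, and HIF-1α measured by total HIF-1α ELISA. Mean of two wells.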

SMILES	inhibition
O=C(Nc1ccc(C#Cc2ccccc2)cc1)c1ccc(CN2CCN(Cc3cccnc3)CC2)cc1	inactive

These compounds were tested on U-251 (assay: Suppression of HIF1alpha mRNA expression in human U251 cells). Settings: not given.
Format: functional, cell-based

SMILES	inhibition
O=C(Nc1ccc(C#Cc2ccccc2)cc1)c1ccc(CN2CCN(Cc3cccnc3)CC2)cc1	inactive
